# According to ChEMBL document CHEMBL4364292, “Discovery of a Potent and Selective CCR4 Antagonist That Inhibits Treg Trafficking into the Tumor Microenvironment” (J Med Chem, 2019):
# Assays:
# [1] = molecular target: T1, C-C chemokine receptor type 4 (Homo sapiens, UniProt P51679); experiment: Antagonist activity at human CCR4 expressed in rat chem-5 cells assessed as inhibition of CCL22-induced calcium flux measured at 2.5 secs time interval for 45 secs by fluorescence assay; type: functional, cell-based
# T1 sequence (P51679 whole entry): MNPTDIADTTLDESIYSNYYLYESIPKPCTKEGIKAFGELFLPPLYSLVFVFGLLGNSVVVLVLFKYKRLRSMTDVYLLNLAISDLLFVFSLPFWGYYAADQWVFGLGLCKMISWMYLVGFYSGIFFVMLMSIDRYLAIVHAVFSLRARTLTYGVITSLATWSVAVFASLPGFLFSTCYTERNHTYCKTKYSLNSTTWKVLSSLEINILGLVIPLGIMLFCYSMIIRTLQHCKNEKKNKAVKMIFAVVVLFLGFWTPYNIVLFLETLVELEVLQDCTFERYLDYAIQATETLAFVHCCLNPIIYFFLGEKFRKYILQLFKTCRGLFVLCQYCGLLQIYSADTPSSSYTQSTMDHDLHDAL
# Method in brief: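 Calcium flux functional readout of CCR4 antagonism, run without serum; IC50 reported.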
# [2] = Hepatic clearance in rat at 0.5 mg/kg, iv; type: ADME, organism-based; conditions: in vivo
# [3] = AUCinfinity in rat at 0.5 mg/kg, iv; type: ADME, organism-based; design: dose 0.5 mg/kg, route intravenous, time infinity; conditions: in vivo
# [4] = Stability in human hepatocytes assessed as compound remaining incubated for 60 mins under shaking condition by LC-MS/MS analysis; type: ADME, cell-based, Hepatocyte; conditions: read-out: Stability
# Method in brief: (§1)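 Human and rat hepatocytes exposed to compound; percent parent remaining reported.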
# [5] = Stability in rat hepatocytes assessed as compound remaining incubated for 60 mins under shaking condition by LC-MS/MS analysis; type: ADME, cell-based, Hepatocyte; conditions: read-out: Stability; method in brief: as §1
# [6] = Bioavailability in rat; type: ADME, organism-based; conditions: in vivo
# [7] = molecular target: Cytochrome P450 3A4 (Homo sapiens, UniProt P08684); experiment: Inhibition of CYP3A4 (unknown origin); type: ADME
# Chain of Cytochrome P450 3A4 (P08684 whole entry): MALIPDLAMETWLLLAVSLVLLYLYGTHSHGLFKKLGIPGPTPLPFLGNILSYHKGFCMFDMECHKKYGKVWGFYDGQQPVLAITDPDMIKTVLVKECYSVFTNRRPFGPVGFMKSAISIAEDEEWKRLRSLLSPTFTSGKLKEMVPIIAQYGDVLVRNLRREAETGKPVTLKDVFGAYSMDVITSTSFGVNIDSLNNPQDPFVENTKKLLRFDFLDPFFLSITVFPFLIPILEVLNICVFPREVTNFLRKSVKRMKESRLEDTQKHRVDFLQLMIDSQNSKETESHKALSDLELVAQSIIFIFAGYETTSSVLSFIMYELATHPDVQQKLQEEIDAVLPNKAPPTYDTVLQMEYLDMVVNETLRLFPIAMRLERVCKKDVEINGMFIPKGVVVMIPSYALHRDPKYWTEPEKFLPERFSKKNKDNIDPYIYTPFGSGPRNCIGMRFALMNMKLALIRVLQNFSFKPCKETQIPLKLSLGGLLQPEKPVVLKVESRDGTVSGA
# Method in brief: (§2)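 CYP inhibition tested against 1A2, 2C9, 2C19, 2D6 and 3A4; IC50 in μM.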
# [8] = molecular target: T2, Cytochrome P450 1A2 (Homo sapiens, UniProt P05177); experiment: Inhibition of CYP1A2 (unknown origin); type: ADME; method in brief: as §2
# T2 sequence (P05177 whole entry): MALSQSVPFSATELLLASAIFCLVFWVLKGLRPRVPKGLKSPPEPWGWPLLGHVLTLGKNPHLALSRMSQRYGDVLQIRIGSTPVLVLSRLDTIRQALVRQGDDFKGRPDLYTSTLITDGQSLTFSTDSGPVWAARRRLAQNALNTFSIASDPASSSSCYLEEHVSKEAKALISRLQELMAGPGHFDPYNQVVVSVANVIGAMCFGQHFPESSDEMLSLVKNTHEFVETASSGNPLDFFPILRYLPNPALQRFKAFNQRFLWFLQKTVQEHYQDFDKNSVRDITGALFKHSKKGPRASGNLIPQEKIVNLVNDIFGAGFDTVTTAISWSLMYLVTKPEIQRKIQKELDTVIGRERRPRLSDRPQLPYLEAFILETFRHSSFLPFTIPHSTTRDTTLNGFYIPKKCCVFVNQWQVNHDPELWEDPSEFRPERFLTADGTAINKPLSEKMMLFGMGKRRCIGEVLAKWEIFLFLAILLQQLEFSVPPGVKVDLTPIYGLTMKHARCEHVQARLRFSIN
# [9] = molecular target: Cytochrome P450 2D6 (Homo sapiens, UniProt P10635); experiment: Inhibition of CYP2D6 (unknown origin); type: ADME; method in brief: as §2
# Chain of Cytochrome P450 2D6 (P10635 whole entry): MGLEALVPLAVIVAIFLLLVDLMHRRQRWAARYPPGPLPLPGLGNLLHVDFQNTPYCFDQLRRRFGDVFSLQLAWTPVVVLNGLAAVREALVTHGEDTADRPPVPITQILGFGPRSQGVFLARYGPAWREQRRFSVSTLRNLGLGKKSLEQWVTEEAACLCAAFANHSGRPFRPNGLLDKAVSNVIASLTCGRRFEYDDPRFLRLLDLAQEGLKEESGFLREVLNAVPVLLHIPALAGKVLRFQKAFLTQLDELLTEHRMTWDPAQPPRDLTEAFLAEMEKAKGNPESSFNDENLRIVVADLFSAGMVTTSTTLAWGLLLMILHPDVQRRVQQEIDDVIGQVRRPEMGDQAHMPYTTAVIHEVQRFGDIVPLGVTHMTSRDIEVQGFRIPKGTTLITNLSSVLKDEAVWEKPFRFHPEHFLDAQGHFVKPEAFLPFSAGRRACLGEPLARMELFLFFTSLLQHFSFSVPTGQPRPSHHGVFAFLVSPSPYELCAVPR
# [10] = Hepatic clearance in rat at 0.5 mg/kg, iv or 2 mg/kg, po; type: ADME, organism-based; conditions: in vivo
# [11] = molecular target: Cytochrome P450 2C19 (Homo sapiens, UniProt P33261); experiment: Inhibition of CYP2C19 (unknown origin); type: ADME; method in brief: as §2
# Chain of Cytochrome P450 2C19 (P33261 whole entry): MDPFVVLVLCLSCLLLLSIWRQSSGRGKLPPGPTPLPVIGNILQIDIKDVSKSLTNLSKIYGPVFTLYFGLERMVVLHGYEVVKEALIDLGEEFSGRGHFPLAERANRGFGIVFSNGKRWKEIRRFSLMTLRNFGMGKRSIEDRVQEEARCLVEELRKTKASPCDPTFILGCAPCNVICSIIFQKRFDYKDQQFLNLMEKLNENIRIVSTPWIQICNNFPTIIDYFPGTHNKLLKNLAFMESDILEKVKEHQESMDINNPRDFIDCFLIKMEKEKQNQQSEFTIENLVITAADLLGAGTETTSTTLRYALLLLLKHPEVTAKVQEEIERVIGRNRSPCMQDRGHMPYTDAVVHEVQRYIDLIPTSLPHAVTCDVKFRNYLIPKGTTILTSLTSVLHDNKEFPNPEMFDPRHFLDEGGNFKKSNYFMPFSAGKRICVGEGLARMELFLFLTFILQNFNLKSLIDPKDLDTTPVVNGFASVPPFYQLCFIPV
# [12] = molecular target: Cytochrome P450 2C9 (Homo sapiens, UniProt P11712); experiment: Inhibition of CYP2C9 (unknown origin); type: ADME; method in brief: as §2
# Chain of Cytochrome P450 2C9 (P11712 whole entry): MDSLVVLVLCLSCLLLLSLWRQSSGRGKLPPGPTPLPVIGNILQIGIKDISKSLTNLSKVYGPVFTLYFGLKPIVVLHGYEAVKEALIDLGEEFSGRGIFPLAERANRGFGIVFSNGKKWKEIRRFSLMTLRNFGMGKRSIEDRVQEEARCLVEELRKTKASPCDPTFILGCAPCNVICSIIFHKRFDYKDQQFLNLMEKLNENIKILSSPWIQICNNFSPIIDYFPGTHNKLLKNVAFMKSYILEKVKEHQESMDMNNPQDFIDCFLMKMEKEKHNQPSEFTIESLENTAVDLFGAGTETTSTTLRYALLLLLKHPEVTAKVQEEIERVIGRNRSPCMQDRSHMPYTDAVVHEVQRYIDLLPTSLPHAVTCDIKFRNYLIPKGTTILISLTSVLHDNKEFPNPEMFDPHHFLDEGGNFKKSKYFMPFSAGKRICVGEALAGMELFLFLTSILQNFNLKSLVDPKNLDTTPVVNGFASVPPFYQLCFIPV
# [13] = Terminal half-life in rat at 0.5 mg/kg, iv or 2 mg/kg, po; type: ADME, organism-based; conditions: in vivo, read-out: beta t1/2 (converted)
# [14] = Oral bioavailability in rat at 2 mg/kg, po; type: ADME, organism-based; conditions: in vivo
# [15] = AUC(0 to infinity) in rat at 2 mg/kg, po; type: ADME, organism-based; design: dose 2 mg/kg, route oral, time infinity; conditions: in vivo
# [16] = Volume of distribution at steady state in rat at 0.5 mg/kg, iv or 2 mg/kg, po; type: ADME, organism-based; conditions: in vivo, read-out: Vdss
# [17] = Volume of distribution at steady state in mouse; type: ADME, organism-based; conditions: in vivo, read-out: Vdss
# [18] = Oral bioavailability in cynomolgus monkey at 2 mg/kg, po; type: ADME, organism-based, Macaca fascicularis; conditions: in vivo
# Method in brief: (§3)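 Cross-species PK (dog, cynomolgus monkey): 0.5 mg/kg IV or 2 mg/kg PO; three animals per group.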
# [19] = Terminal half-life in dog at 0.5 mg/kg, iv; type: ADME, organism-based, Canis lupus familiaris; conditions: in vivo, read-out: beta t1/2 (converted); method in brief: as §3
# [20] = Terminal half-life in rat at 0.5 mg/kg, iv; type: ADME, organism-based; conditions: in vivo, read-out: beta t1/2 (converted)
# [21] = Hepatic clearance in cynomolgus monkey at 0.5 mg/kg, iv or 2 mg/kg, po; type: ADME, organism-based, Macaca fascicularis; conditions: in vivo; method in brief: as §3
# [22] = test system: Mus musculus; experiment: Inhibition of anti-CD3/CD28-stimulated B6-Foxp3 GFP positive mouse T-reg cell migration into tumor of mouse Pan02 cells implanted in C57BL/6 mouse assessed as decrease in number of GFP positive T-reg cells in tumor at 30 mg/kg, po qd treated 24 hrs prior to T-reg cell addition followed by compound dosing for subsequent 4 days and measured on day 6 by flow cytometry relative to control; type: functional; conditions: C57BL/6, Pan02, po
# Method in brief: (§4)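 Pan02 pancreatic tumor-bearing mice dosed QD for 6 days at 10 or 30 mg/kg. GFP+ induced Treg, made from naive CD4+ T cells of Foxp3-GFP transgenic mice, injected 24 h after first dose. GFP+ Treg counted in tumor and spleen versus vehicle group; plasma level taken 24 h after last dose; one-way ANOVA.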
# [23] = Oral bioavailability in dog at 2 mg/kg, po; type: ADME, organism-based, Canis lupus familiaris; conditions: in vivo; method in brief: as §3
# [24] = Terminal half-life in cynomolgus monkey at 0.5 mg/kg, iv; type: ADME, organism-based, Macaca fascicularis; conditions: in vivo, read-out: beta t1/2 (converted); method in brief: as §3
# [25] = Half-life in mouse; type: ADME, organism-based; conditions: in vivo
# [26] = test system: Mus musculus; experiment: Inhibition of anti-CD3/CD28-stimulated B6-Foxp3 GFP positive mouse T-reg cell migration into tumor of mouse Pan02 cells implanted in po dosed C57BL/6 mouse assessed as decrease in number of GFP positive T-reg cells in tumor treated 24 hrs prior to T-reg cell addition followed by daily compound dosing for subsequent 4 days and measured on day 6 by flow cytometry; type: functional, organism-based; method in brief: as §4
# [27] = Clearance in mouse; type: ADME, organism-based; conditions: in vivo
# [28] = Bioavailability in mouse; type: ADME, organism-based; conditions: in vivo
# [29] = Hepatic clearance in dog at 0.5 mg/kg, iv or 2 mg/kg, po; type: ADME, organism-based, Canis lupus familiaris; conditions: in vivo; method in brief: as §3
structure (smiles),measurement,setting,value
Cc1nn([C@H](C)c2ccc(Cl)cc2Cl)c2nc(N3CC[C@H](N4CCC[C@H]4CCS(C)(=O)=O)[C@H](C)C3)cnc12,IC50,[1],104 nM
Cc1nn(C(C)c2ccc(Cl)cc2Cl)c2nc(N3CCC(N4CCCCC4)C(C)C3)cnc12 (configuration not stated),CLH,[2],38.3 mL/min/kg
same,IC50,[1],126 nM
same,AUC(0-inf),[3],217 ng·h/mL
C[C@@H]1CC(c2cnc3c(C#N)nn([C@H](C)c4ccc(Cl)cc4Cl)c3n2)=CC[C@@H]1N1CCC[C@H]1CN,remaining at 1 h,[4],100%
same,IC50,[1],229 nM
same,remaining at 1 h,[5],100%
CC(c1ccc(Cl)cc1Cl)n1ncc2ncc(C3=CCN(C(=O)[C@H]4CCCCN4)CC3)nc21 (some centres not stated),bioavailability,[6],25%
same,IC50,[1],275 nM
Cc1nn([C@H](C)c2ccc(Cl)cc2Cl)c2nc(N3CC[C@H](N4CCC[C@H]4CCC#N)[C@H](C)C3)cnc12,IC50,[1],41 nM
Cc1nn([C@H](C)c2ccc(Cl)cc2Cl)c2nc(N3CC[C@H](N4CCCC4)[C@H](C)C3)cnc12,IC50,[1],69 nM
Cc1nn([C@H](C)c2ccc(Cl)cc2Cl)c2nc(N3CC[C@H](N4CCC[C@H]4CCC(N)=O)[C@H](C)C3)cnc12,IC50,[1],37 nM
C[C@@H]1CN(c2cnc3c(C#N)nn([C@H](C)c4ccc(Cl)cc4Cl)c3n2)CC[C@@H]1N1CCC[C@H]1CO,IC50,[7],> 10000 nM
same,IC50,[8],> 10000 nM
same,IC50,[9],> 10000 nM
same,CLH,[10],114.6 mL/min/kg
same,IC50,[11],> 10000 nM
same,remaining at 1 h,[4],74%
same,IC50,[12],> 10000 nM
same,half-life,[13],2.1 h
same,bioavailability,[14],7%
same,IC50,[1],27 nM
same,AUC(0-inf),[15],23.2 ng·h/mL
same,remaining at 1 h,[5],19%
same,Vd,[16],13.4 L/kg
CC1CN(c2cnc3c(C(N)=O)nn(C(C)c4ccc(Cl)cc4Cl)c3n2)CCC1N1CCCCC1 (configuration not stated),CLH,[2],101.7 mL/min/kg
same,IC50,[1],228 nM
same,AUC(0-inf),[3],82 ng·h/mL
Cc1nn([C@H](C)c2ccc(Cl)cc2Cl)c2nc(N3CC[C@H](N4CCC[C@H]4C(=O)O)[C@H](C)C3)cnc12,IC50,[1],670 nM
CC(c1ccc(Cl)cc1Cl)n1ncc2ncc(N3CCC(N4CCCCC4)CC3)nc21 (configuration not stated),IC50,[1],2580 nM
CC1CN(c2cnc3cnn(C(C)c4ccc(Cl)cc4Cl)c3n2)CCC1N1CCCCC1 (configuration not stated),CLH,[2],121.7 mL/min/kg
same,IC50,[1],238 nM
same,AUC(0-inf),[3],68 ng·h/mL
C[C@@H]1CC(c2cnc3c(C#N)nn([C@H](C)c4ccc(Cl)cc4Cl)c3n2)=CC[C@@H]1N1CCC[C@H]1C(N)=O,remaining at 1 h,[4],97%
same,IC50,[1],54 nM
same,remaining at 1 h,[5],71%
C[C@@H]1CC(c2cnc3c(C#N)nn([C@H](C)c4ccc(Cl)cc4Cl)c3n2)=CC[C@@H]1N1CCC[C@H]1CO,Vd,[17],5.7 L/kg
same,IC50,[7],> 10000 nM
same,IC50,[8],> 10000 nM
same,IC50,[9],> 10000 nM
same,CLH,[10],74.7 mL/min/kg
same,bioavailability,[18],30%
same,IC50,[11],> 10000 nM
same,remaining at 1 h,[4],81%
same,IC50,[12],> 10000 nM
same,half-life,[19],16.4 h
same,half-life,[20],2.2 h
same,CLH,[21],11.3 mL/min/kg
same,inhibition in vivo at 30 mg/kg,[22],100%
same,bioavailability,[23],75%
same,half-life,[24],9.9 h
same,half-life,[25],7.6 h
same,half-life,[13],4.1 h
same,bioavailability,[14],28%
same,inhibition,[26],Dose-dependent effect
same,clearance,[27],12 mL/min/kg
same,IC50,[1],40 nM
same,bioavailability,[28],26%
same,AUC(0-inf),[15],125 ng·h/mL
same,remaining at 1 h,[5],32%
same,CLH,[29],10.7 mL/min/kg
same,Vd,[16],9.8 L/kg
